In ChEMBL document CHEMBL1287703, “Essential structural features of TNF-α lectin-like domain derived peptides for activation of amiloride-sensitive sodium current in A549 cells” (J Med Chem, 2010) one finds Activity data, which are given here for six compounds.

Common to all, as to format: cell-based
Experiment [1] deals with A549. Kind of experiment: Activation of amiloride-sensitive epithelial sodium channel in human A549 cells up to 480 nM at holding potential -100 to + 100 mV by whole cell patch clamp technique. Summed up: (§1)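 A549 cells (passages 80–90) were grown in DMEM/F12 with 10% FBS and 1% penicillin-streptomycin, then whole-cell patch-clamped at 19–22°C, 24–48 h after plating. After a 5 min equilibration, Eh was stepped from −100 to +100 mV in 20 mV steps, 1 min each. A 5 min control preceded cumulative bath peptide addition (3.5–480 nM final), with amiloride added at the end. EC50 was fitted at −100 mV.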
(In patch-clamp work, channel activity is measured electrically.)

Experiment [2] deals with A549. Briefly: Activation of amiloride-sensitive epithelial sodium channel in human A549 cells at 120 nM at holding potential -100 to + 100 mV by whole cell patch clamp technique. In short, it runs like this: as §1
Experiment [3] relates to A549. Kind of experiment: Activation of tetraethylammonium-sensitive potassium channel in human A549 cells at 120 nM at holding potential -100 mV by whole cell patch clamp technique.

The source made the active and inactive calls. The calls are words filed in the database; no cut-off is given here. Where a SMILES comes first, the peptide text is derived from it. Bridges are numbered along the chain shown (N, C = ends).

Turning to `C[C@@H]1NC(=O)CNC(=O)[C@H](CCC(=O)O)NC(=O)[C@@H]2CCCN2C(=O)[C@H]([C@H](C)O)NC(=O)[C@H](CCC(=O)O)NC(=O)[C@H](CCCNC(=N)N)NC(=O)[C@H](CCC(N)=O)NC(=O)[C@@H](N)CSSC[C@@H](C(=O)O)NC(=O)CNC(=O)CNC(=O)[C@H](CCCCN)NC(=O)[C@H](C)NC(=O)[C@H](CCC(=O)O)NC1=O`, in the experiment with A549 [1], the outcome was inactive. In the case of `C[C@@H]1NC(=O)CNC(=O)[C@H](CCC(=O)O)NC(=O)[C@@H]2CCCN2C(=O)[C@H]([C@H](C)O)NC(=O)[C@H](CCC(=O)O)NC(=O)[C@H](CCCNC(=N)N)NC(=O)[C@H](CCC(N)=O)NC(=O)CNC(=O)[C@@H](N)CSSC[C@@H](C(=O)O)NC(=O)[C@H](Cc2ccc(O)cc2)NC(=O)[C@H](Cc2c[nH]c3ccccc23)NC(=O)[C@@H]2CCCN2C(=O)[C@H](CCCCN)NC(=O)[C@H](C)NC(=O)[C@H](CCC(=O)O)NC1=O`, the Activity with A549 [2] turned out to be 99.4%; in the experiment on A549 [3] it was 0.6%.

As to `C[C@@H]1NC(=O)CNC(=O)[C@H](CCC(=O)O)NC(=O)[C@@H]2CCCN2C(=O)[C@H]([C@H](C)O)NC(=O)[C@H](CCC(=O)O)NC(=O)[C@H](CCCNC(=N)N)NC(=O)[C@H](CCC(N)=O)NC(=O)CNC(=O)CCCCCNC(=O)CNC(=O)[C@H](Cc2ccc(O)cc2)NC(=O)[C@H](Cc2c[nH]c3ccccc23)NC(=O)[C@@H]2CCCN2C(=O)[C@H](CCCCN)NC(=O)[C@H](C)NC(=O)[C@H](CCC(=O)O)NC1=O`, the result in the experiment on A549 [1] was inactive. As to `C[C@@H]1NC(=O)CNC(=O)[C@H](CCC(=O)O)NC(=O)[C@@H]2CCCN2C(=O)[C@H]([C@H](C)O)NC(=O)[C@H](CCC(=O)O)NC(=O)[C@H](CCCNC(=N)N)NC(=O)[C@H](CCC(N)=O)NC(=O)CNC(=O)CCCNC(=O)CNC(=O)[C@H](Cc2ccc(O)cc2)NC(=O)[C@H](Cc2c[nH]c3ccccc23)NC(=O)[C@@H]2CCCN2C(=O)[C@H](CCCCN)NC(=O)[C@H](C)NC(=O)[C@H](CCC(=O)O)NC1=O`, the outcome in the experiment on A549 [1] was inactive. On the same count and under the same terms, as for `C[C@@H]1NC(=O)CNC(=O)[C@H](C)NC(=O)[C@@H]2CCCN2C(=O)[C@H](C)NC(=O)[C@H](CCC(=O)O)NC(=O)[C@H](CCCNC(=N)N)NC(=O)[C@H](CCC(N)=O)NC(=O)CNC(=O)[C@@H](N)CSSC[C@@H](C(=O)O)NC(=O)[C@H](Cc2ccc(O)cc2)NC(=O)[C@H](Cc2c[nH]c3ccccc23)NC(=O)[C@@H]2CCCN2C(=O)[C@H](CCCCN)NC(=O)[C@H](C)NC(=O)[C@H](C)NC1=O` (H-CGQREAPAGAAAKPWYC-OH; disulfide 1-17), the entry is “inactive”; as for `C[C@@H]1NC(=O)CNC(=O)[C@H](CCC(=O)O)NC(=O)[C@@H]2CCCN2C(=O)[C@H]([C@H](C)O)NC(=O)[C@H](CCC(=O)O)NC(=O)[C@H](CCCNC(=N)N)NC(=O)[C@H](CCC(N)=O)NC(=O)CNC(=O)CCCCCCNC(=O)[C@H](Cc2ccc(O)cc2)NC(=O)[C@H](Cc2c[nH]c3ccccc23)NC(=O)[C@@H]2CCCN2C(=O)[C@H](CCCCN)NC(=O)[C@H](C)NC(=O)[C@H](CCC(=O)O)NC1=O`, “inactive”.
